What was measured:
[1] = system: panel of five human cell lines (HeLa, A549, HL-60, Jurkat, K562); assay: Antiproliferative assay, summary over the cell line panel; type: cell-based
[2] = system: HeLa cells; assay: Western blot analysis; type: cell-based, human
[3] = system: caspase-3 in HeLa cells; assay: Caspase-3 assay; type: cell-based, human; conditions: 24 and 48 h
[4] = system: Jurkat cells; assay: Flow cytometric analysis of cell cycle distribution; type: cell-based, human; conditions: after 48 h of treatment (data not shown)
Outline: (§1)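 Exponentially growing cells (5 × 10⁵) were exposed to varying concentrations of test compound for 24 and 48 h. They were then collected and fixed in ice-cold 70% ethanol, then treated with lysis buffer containing RNase A and 0.1% Triton X-100. Cells were stained with propidium iodide and analysed by flow cytometry, with sub-G1 (hypodiploid) DNA content scored at 48 h.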

[5] = system: HeLa cells; assay: Mitochondrial membrane potential; type: cell-based, human; conditions: 24 and 48 h
[6] = system: HeLa cells; assay: ROS production; type: cell-based, human; conditions: 24 and 48 h, HE and H2-DCFDA
[7] = system: HeLa cells; assay: Annexin-V/PI assay; type: cell-based, human; conditions: 24 h, compared with control
[8] = system: HeLa cells; assay: Flow cytometric analysis of cell cycle distribution; type: cell-based, human; conditions: after 48 h of treatment (data not shown)
Outline: as §1

[9] = average antiproliferative activity

Work on `COc1cc(C(=O)c2sc3ccccc3c2-c2ccccc2)cc(OC)c1OC` [Compound 3a, (3,4,5-Trimethoxyphenyl)(3-phenylbenzo[b]thiophen-2-yl) methanone] yielded an IC50 ([1]; Homo sapiens, read-out: IC50 against HeLa, HL-60, Jurkat and K562 cells) of 1500 to 2100 nM.
For `CCOc1ccc(Nc2c(C(=O)c3cc(OC)c(OC)c(OC)c3)sc3cc(C)ccc23)cc1` [Compound 4g, (3-(4-Ethoxyphenylamino)-6-methylbenzo[b]thiophen-2-yl) (3,4,5-trimethoxyphenyl)methanone], the “fold less potent than 4e” value ([1]; over the five cell lines) was 4- to 20 fold.
For `COc1ccc(Nc2c(C(=O)c3cc(OC)c(OC)c(OC)c3)sc3ccccc23)cc1` [Compound 4d, (3-(4-Methoxyphenylamino)benzo[b]thiophen-2-yl)(3,4,5-trimethoxyphenyl)methanone], the “loss in activity relative to unsubstituted 4a” value [1, 9] was ~50%.
For `CCOc1ccc(Nc2c(C(=O)c3cc(OC)c(OC)c(OC)c3)sc3ccccc23)cc1` [Compound 4e, (3-(4-Ethoxyphenylamino)benzo[b]thiophen-2-yl)(3,4,5-trimethoxyphenyl)methanone], the “expression of Bax” value [2] was “remained unchanged”, the “expression of Bcl-2” value [2] was “slight decrease” and the “cyclin B1 expression” value ([2]; 24 or 48 h) was “concentration-dependent increase”. For the same compound, the “phosphatase cdc25c (phosphorylation state)” value ([2]; 24 or 48 h) was “slower migrating forms of phosphatase cdc25c were present”, the “89 kDa cleaved fragment of PARP” value ([2]; 24 h and 48 h) was “increased” and the “expression of p53” value ([2]; increasing concentrations) was “no difference”. For the same compound, the “activation of caspase-3” value [3] was “activation of caspase-3 in a time- and concentration-dependent manner”, the “hypodiploid peak (sub-G1) indicative of apoptosis” value [4] was “appeared in both cell lines” and the “fold increase in activity relative to unsubstituted 4a” value [1, 9] was 5 fold. The “fold difference in average antiproliferative activity between 4e and 4d” value ([1]; most active vs least active 3-anilino derivative) was 9 fold, the “fold lower IC50 than 3k” value ([1]; over the five cell lines) was 2- to 15 fold and the “mitochondrial membrane potential (Rho 123 fluorescence)” value [5] was “reduction of Rho 123 fluorescence intensity”. For the same compound, the “production of ROS” value [6] was “induces the production of large amounts of ROS”, the annexin-V positive cells [7] was “induced an accumulation of annexin-V positive cells” and the “hypodiploid peak (sub-G1) indicative of apoptosis” value [8] was “appeared in both cell lines”.

Reference: PMC3074966 (European journal of medicinal chemistry, 2010)
